For test [1], the target named is Sodium/potassium-transporting ATPase. The test is described as follows: In vitro inhibitory concentration against dog kidney Na+/K+ ATPase. It counts as protein-complex assay, Canis lupus familiaris. The method, boiled down:
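Na+,K+-ATPase isolated and purified from dog kidney. Inhibition measured as percent hydrolysis of 32P-ATP with versus without compound. […] Single-concentration entries report percent inhibition at the stated concentration. Compounds tested within 1–4 h of dissolution.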

Test [2] in a line: Percent increase in force of contraction in vitro determined using electrically driven guinea pig left atrium. It counts as functional. Conditions: Cavia porcellus, Cardiac atrium. The method, boiled down: (§1)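 Isolated guinea pig atria in solution bubbled with 95% O2/5% CO2, field-stimulated by platinum electrodes at 1 Hz (1 ms square pulses, twice threshold voltage). After 60 min equilibration, cumulative concentrations added, each held until maximal response or arrhythmia.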

For the next test, the species on record is Cavia porcellus. The experiment in a line: Concentration producing 50% of the maximal increase in the force of contraction in isolated guinea pig left atrium. It counts as functional. To be noted: Cardiac atrium. Put shortly: as §1
The nature of test [3]: In vitro maximum inotropic effect on contractile force of an electrically driven guinea pig left atrium. The test is classed as functional, Cavia porcellus, Cardiac atrium. The method, boiled down:
as §1

Data on 31 molecules can be found in ChEMBL document CHEMBL1133742, “17beta-O-Aminoalkyloximes of 5beta-androstane-3beta,14beta-diol with digitalis-like activity: synthesis, cardiotonic activity, structure-activity relationships, and molecular modeling of the Na(+),K(+)-ATPase receptor” (J Med Chem, 2000).

One may read the IC50 as the concentration that inhibits the measured activity by half. Low values mean higher potency, high ones lower potency. A word on the Emax: it is the maximal effect, on the per cent scale that the assay sets. Broadly, the EC50 is the concentration giving half of the maximal effect. A lower EC50 goes with higher potency in that assay.

For `C[C@]12CC[C@H](O)C[C@H]1CC[C@@H]1[C@@H]2CC[C@]2(C)/C(=N/OCCN)CC[C@]12O`, the IC50 in test [1] is greater than 100000 nM.

In test [2], `C[C@]12CC[C@H](O)C[C@H]1CC[C@@H]1[C@@H]2CC[C@]2(C)[C@@H](/C=N/OCCN)CC[C@]12O` came in with an Emax of 145%. Moreover, in the test filed under Cavia porcellus, the response was half-maximal at 620 nM (EC50). For the same molecule, the IC50 in test [1] turned out to be 160 nM.

In turn, `CC(/C=N/OCCCCN)=C\[C@H]1CC[C@]2(O)[C@@H]3CC[C@@H]4C[C@@H](O)CC[C@]4(C)[C@H]3CC[C@]12C` came in with an Emax in test [2] of 106%. Moreover, it took 4000 nM to reach a half-maximal effect in the test listed under Cavia porcellus (EC50). Also, in test [1], 1260 nM corresponded to half-maximal inhibition (IC50).

For `CN(C)CCCO/N=C1\CC[C@]2(O)[C@@H]3CC[C@@H]4C[C@@H](O)CC[C@]4(C)[C@H]3CC[C@]12C`, the IC50 in test [1] is greater than 100000 nM.

As for `CN(C)CCONC[C@H]1CC[C@]2(O)[C@@H]3CC[C@@H]4C[C@@H](O)CC[C@]4(C)[C@H]3CC[C@]12C.Cl.Cl`, in test [3], the “Concentration giving maximal inotropic effect” value came to 300 µM. This molecule returned an Emax in test [2] of 18%. In test [1], this molecule returned an IC50 of 50000 nM.

`CN(C)CCCO/N=C/[C@H]1CC[C@]2(O)[C@@H]3CC[C@@H]4C[C@@H](O)CC[C@]4(C)[C@H]3CC[C@]12C` registered an Emax in test [2] of 235%. This molecule also yielded an EC50 in the test listed under Cavia porcellus of 1300 nM. In test [1], this molecule had an IC50 of 250 nM.

Consider `C[C@]12CC[C@H](O)C[C@H]1CC[C@@H]1[C@@H]2CC[C@]2(C)[C@@H](CCCNOCCN)CC[C@]12O`, for which the Emax in test [2] was found to be 71%. Moreover, a half-maximal response in the test filed under Cavia porcellus (EC50) required 12000 nM. Further, the IC50 in test [1] stood at 1000 nM.

As for `C[C@]12CC[C@H](O)C[C@H]1CC[C@@H]1[C@@H]2CC[C@]2(C)[C@@H](CC/C=N\OCCN)CC[C@]12O`, in test [2], the Emax was 70%. Further, a half-maximal effect in the test filed under Cavia porcellus (EC50) was put at 1100 nM. This molecule also came in with an IC50 in test [1] of 80 nM.

`CC(/C=N/OCCO)=C\[C@H]1CC[C@]2(O)[C@@H]3CC[C@@H]4C[C@@H](O)CC[C@]4(C)[C@H]3CC[C@]12C`: the “Concentration giving maximal inotropic effect” value in test [3] worked out at 300 µM. In addition, the Emax in test [2] amounted to 175%. In the test filed under Cavia porcellus, this molecule came in with an EC50 of 23000 nM. In test [1], this molecule registered an IC50 of 7900 nM.

Molecule `CN(C)CCO/N=C\C=C1/CC[C@]2(O)[C@@H]3CC[C@@H]4C[C@@H](O)CC[C@]4(C)[C@H]3CC[C@]12C` gave an IC50 in test [1] of 12500 nM.

The molecule `CN(C)CCCO/N=C/C=C1\CC[C@]2(O)[C@@H]3CC[C@@H]4C[C@@H](O)CC[C@]4(C)[C@H]3CC[C@]12C` displayed an IC50 in test [1] of 160000 nM.

For the molecule `C[C@]12CC[C@H](O)C[C@H]1CC[C@@H]1[C@@H]2CC[C@]2(C)[C@@H](C3=CC(=O)OC3)CC[C@]12O` [DIGITOXIGENIN], the “Concentration giving maximal inotropic effect” value in test [3] came out at 3 µM. In addition, the Emax in test [2] was found to be 200%. In the test filed under Cavia porcellus, this molecule displayed an EC50 of 570 nM.

On to `CO/N=C/C=C/[C@H]1CC[C@]2(O)[C@@H]3CC[C@@H]4C[C@@H](O)CC[C@]4(C)[C@H]3CC[C@]12C`, for which half-maximal inhibition in test [1] (IC50) required 4000 nM.

The molecule `CN(C)CCO/N=C1\CC[C@]2(O)[C@@H]3CC[C@@H]4C[C@@H](O)CC[C@]4(C)[C@H]3CC[C@]12C` had an IC50 in test [1] greater than 100000 nM.

As to `CN(C)CCCCO/N=C/[C@H]1CC[C@]2(O)[C@@H]3CC[C@@H]4C[C@@H](O)CC[C@]4(C)[C@H]3CC[C@]12C`, the Emax in test [2] was determined as 214%. In addition, it took 4700 nM to reach a half-maximal effect in the test filed under Cavia porcellus (EC50). Besides, in test [1], the midpoint of inhibition, the IC50, lay at 2000 nM.

`C[C@]12CC[C@H](O)C[C@H]1CC[C@@H]1[C@@H]2CC[C@]2(C)[C@@H](CNOCCCN)CC[C@]12O`: the Emax in test [2] came out at 237%. This molecule also registered an EC50 in the test listed under Cavia porcellus of 3900 nM. The IC50 in test [1] was determined as 400 nM.

In the case of `CO/N=C/C(C)=C/[C@H]1CC[C@]2(O)[C@@H]3CC[C@@H]4C[C@@H](O)CC[C@]4(C)[C@H]3CC[C@]12C`, in test [1], inhibition was half-maximal at 10000 nM (IC50).

Turning to `CN(C)CCO/N=C/[C@H]1CC[C@]2(O)[C@@H]3CC[C@@H]4C[C@@H](O)CC[C@]4(C)[C@H]3CC[C@]12C`, in test [2], the Emax was 39%. The same molecule displayed an IC50 in test [1] of 1000 nM.

As for `C[C@]12CC[C@H](O)C[C@H]1CC[C@@H]1[C@@H]2CC[C@]2(C)[C@@H](CNOCCN)CC[C@]12O.Cl.Cl`, the “Concentration giving maximal inotropic effect” value in test [3] worked out at 100 µM. Besides, the Emax in test [2] was found to be 135%. The molecule also returned an EC50 in the test filed under Cavia porcellus of 8000 nM. Besides, the IC50 in test [1] turned out to be 1580 nM.

Turning to `CN(C)CCCCO/N=C1\CC[C@]2(O)[C@@H]3CC[C@@H]4C[C@@H](O)CC[C@]4(C)[C@H]3CC[C@]12C`, in test [1], the IC50 was greater than 100000 nM.

With `C[C@]12CC[C@H](O)C[C@H]1CC[C@@H]1[C@@H]2CC[C@]2(C)/C(=C/C=N\OCCCN)CC[C@]12O`, the half-maximal inhibitory concentration (IC50) in test [1] is greater than 100000 nM.

For the molecule `CONC/C=C/[C@H]1CC[C@]2(O)[C@@H]3CC[C@@H]4C[C@@H](O)CC[C@]4(C)[C@H]3CC[C@]12C`, the IC50 in test [1] was 40000 nM.

For `CCCO/N=C/C=C/[C@H]1CC[C@]2(O)[C@@H]3CC[C@@H]4C[C@@H](O)CC[C@]4(C)[C@H]3CC[C@]12C`, in test [1], the IC50 was 10000 nM.

In the case of `CO/N=C/[C@H]1CC[C@]2(O)[C@@H]3CC[C@@H]4C[C@@H](O)CC[C@]4(C)[C@H]3CC[C@]12C`, the IC50 in test [1] was 32000 nM.

With `C[C@]12CC[C@H](O)C[C@H]1CC[C@@H]1[C@@H]2CC[C@]2(C)[C@@H](/C=C/C=N/OCCN)CC[C@]12O`, the “Concentration giving maximal inotropic effect” value in test [3] turned out to be 0.3 µM. Besides, the Emax in test [2] was 155%. In the test listed under Cavia porcellus, this molecule had an EC50 of 50 nM. In test [1], half-maximal inhibition (IC50) required 20 nM.

For the molecule `C[C@]12CC[C@H](O)C[C@H]1CC[C@@H]1[C@@H]2CC[C@]2(C)/C(=C/C=N\OCCN)CC[C@]12O`, in test [3], the “Concentration giving maximal inotropic effect” value was determined as 100 µM. In test [2], this molecule showed an Emax of 136%. Further, a half-maximal response in the test listed under Cavia porcellus (EC50) required 18000 nM. In test [1], this molecule displayed a half-inhibitory concentration (IC50) of 2000 nM.

For the molecule `C[C@]12CC[C@H](O)C[C@H]1CC[C@@H]1[C@@H]2CC[C@]2(C)[C@@H](/C=C/C=N/OCCO)CC[C@]12O`, the “Concentration giving maximal inotropic effect” value in test [3] stood at 300 µM. In test [2], this molecule showed an Emax of 179%. In addition, in the test filed under Cavia porcellus, the EC50 came to 39000 nM. This molecule gave an IC50 in test [1] of 6300 nM.

`CN(C)CCO/N=C/C[C@H]1CC[C@]2(O)[C@@H]3CC[C@@H]4C[C@@H](O)CC[C@]4(C)[C@H]3CC[C@]12C` came in with an Emax in test [2] of 73%. The molecule further showed an EC50 in the test listed under Cavia porcellus of 1800 nM. Also, in test [1], the IC50 came to 630 nM.

Molecule `C[C@]12CC[C@H](O)C[C@H]1CC[C@@H]1[C@@H]2CC[C@]2(C)[C@@H](/C=C/C=C/CCN)CC[C@]12O` showed an Emax in test [2] of 98%. Also, in the test filed under Cavia porcellus, a half-maximal effect (EC50) was put at 380 nM. The IC50 in test [1] stood at 80 nM.

Consider `CC(/C=N/OCCN(C)C)=C\[C@H]1CC[C@]2(O)[C@@H]3CC[C@@H]4C[C@@H](O)CC[C@]4(C)[C@H]3CC[C@]12C.O=C(O)/C=C/C(=O)O`, for which the “Concentration giving maximal inotropic effect” value in test [3] was 0.3 µM. Besides, the Emax in test [2] is 146%. Further, in the test filed under Cavia porcellus, the EC50 worked out at 70 nM. The molecule also registered an IC50 in test [1] of 60 nM.

Consider `CONC[C@H]1CC[C@]2(O)[C@@H]3CC[C@@H]4C[C@@H](O)CC[C@]4(C)[C@H]3CC[C@]12C`, for which, in test [1], it took 79000 nM to reach half-maximal inhibition (IC50).
